Measured values taken from ChEMBL document CHEMBL4406880, “Design, synthesis, and bioactivity of dihydropyrimidine derivatives as kinesin spindle protein inhibitors” (Bioorg Med Chem, 2019).

How the values were obtained:
Format in all cases: functional
[1] = system: PC-3; test: Growth inhibition of human PC3 cells assessed as cell viability at 0.1 uM incubated for 48 hrs by sulforhodamine B assay; conditions: PC-3, 48 h, read-out: Activity
[2] = system: UACC-257; test: Growth inhibition of human UACC257 cells assessed as cell viability at 0.001 uM incubated for 48 hrs by sulforhodamine B assay relative to control; conditions: UACC-257, 48 h, read-out: Activity
[3] = system: 786-0; test: Growth inhibition of human 786-0 cells incubated for 48 hrs by sulforhodamine B assay; conditions: 786-0, 48 h
In short: (§1)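 NCI-60 five-dose mode: five tenfold dilutions (0.01, 0.1, 1, 10, 100 µM) are applied for 48 h to cells in RPMI 1640 with 5% FBS at 37 °C. Endpoint is TCA fixation with sulforhodamine B read at 515 nm. % growth comes from the 0 h and control absorbances. GI50 is the concentration giving a 50% reduction in net cell growth.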

[4] = system: K562; test: Growth inhibition of human K562 cells assessed as cell viability at 100 uM incubated for 48 hrs by sulforhodamine B assay; conditions: K562, 48 h, read-out: Activity
[5] = system: OVCAR-3; test: Growth inhibition of human OVCAR3 cells assessed as cell viability at 0.1 uM incubated for 48 hrs by sulforhodamine B assay; conditions: OVCAR-3, 48 h, read-out: Activity
[6] = system: UACC-62; test: Growth inhibition of human UACC62 cells assessed as cell viability at 0.001 uM incubated for 48 hrs by sulforhodamine B assay relative to control; conditions: UACC-62, 48 h, read-out: Activity
[7] = system: K562; test: Growth inhibition of human K562 cells assessed as cell viability at 0.001 uM incubated for 48 hrs by sulforhodamine B assay relative to control; conditions: K562, 48 h, read-out: Activity
[8] = system: SK-OV-3; test: Growth inhibition of human SKOV3 cells incubated for 48 hrs by sulforhodamine B assay; conditions: SK-OV-3, 48 h
In short: (§2)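 NCI-60 five-dose SRB assay. Cells were exposed for 48 h to tenfold dilutions of 0.01, 0.1, 1, 10 and 100 µM, in RPMI 1640 with 5% FBS. Plates fixed with TCA at the time of drug addition served as the time-zero reference. GI50 is the concentration giving a 50% reduction in net growth. TGI is total growth inhibition. LC50 is a net 50% loss of the initial cells.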

[9] = system: MCF7; test: Growth inhibition of human MCF7 cells assessed as cell viability at 100 uM incubated for 48 hrs by sulforhodamine B assay; conditions: MCF7, 48 h, read-out: Activity
[10] = system: A498; test: Growth inhibition of human A498 cells assessed as cell viability at 0.1 uM incubated for 48 hrs by sulforhodamine B assay; conditions: A498, 48 h, read-out: Activity; in short: as §1
[11] = system: 786-0; test: Growth inhibition of human 786-0 cells assessed as cell viability at 100 uM incubated for 48 hrs by sulforhodamine B assay; conditions: 786-0, 48 h, read-out: Activity; in short: as §1
[12] = system: SNB-75; test: Cell cycle arrest in human SNB75 cells assessed as accumulation in G0/G1 phase at 2 uM incubated for 24 hrs by propidium iodide based flow cytometry (reference value: 55.62 %)
In short: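 SNB-75 cells were exposed to 2 µM for 24 h at 37 °C, 5% CO2, then washed with PBS and fixed in 70% ethanol on ice for 15 min. They were stained 1 h at room temperature with 50 µg/mL propidium iodide, 0.1 mg/mL RNase A and 0.05% Triton X-100. DNA content was read by flow cytometry to give the % of cells in pre-G1, G0/G1, S and G2/M.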

[13] = system: CCRF-CEM; test: Growth inhibition of human CCRF-CEM cells incubated for 48 hrs by sulforhodamine B assay; in short: as §1
[14] = system: RPMI-8226; test: Growth inhibition of human RPMI8226 cells incubated for 48 hrs by sulforhodamine B assay; conditions: RPMI-8226, 48 h
In short: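 NCI-60 five-dose assay, SRB end-point, same culture conditions. Compound is tested at tenfold dilutions of 0.01, 0.1, 1, 10 and 100 µM for 48 h at 37 °C, with DMSO/PBS vehicle controls. Percentage growth at each concentration is taken against untreated cells and a time-zero plate. GI50 is 50% net growth decrease, TGI is total growth inhibition, and LC50 is 50% loss of initial cells.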

[15] = system: OVCAR-4; test: Growth inhibition of human OVCAR4 cells assessed as cell viability at 100 uM incubated for 48 hrs by sulforhodamine B assay; conditions: OVCAR-4, 48 h, read-out: Activity
[16] = system: SN12C; test: Growth inhibition of human SN12C cells assessed as cell viability at 100 uM incubated for 48 hrs by sulforhodamine B assay; conditions: read-out: Activity
[17] = system: U-251; test: Growth inhibition of human U251 cells assessed as cell viability at 100 uM incubated for 48 hrs by sulforhodamine B assay; conditions: U-251, 48 h, read-out: Activity
[18] = system: COLO 205; test: Growth inhibition of human COLO205 cells assessed as cell viability at 0.1 uM incubated for 48 hrs by sulforhodamine B assay; conditions: COLO 205, 48 h, read-out: Activity
[19] = system: HOP-62; test: Growth inhibition of human HOP62 cells incubated for 48 hrs by sulforhodamine B assay; conditions: HOP-62, 48 h
In short: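 NCI-60 five-dose SRB assay in RPMI 1640 with 5% FBS, 37 °C, 5% CO2. Compound given at five tenfold dilutions, 0.01–100 µM, for 48 h. Adherent cells fixed with TCA, suspension cells with 16% final TCA. Bound SRB read at 515 nm and growth calculated against time-zero and untreated controls. GI50 taken from dose–response curves as the concentration giving a 50% decrease in net cell growth.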

[20] = system: KM12; test: Growth inhibition of human KM12 cells assessed as cell viability at 0.1 uM incubated for 48 hrs by sulforhodamine B assay; conditions: KM12, 48 h, read-out: Activity
[21] = system: UACC-257; test: Growth inhibition of human UACC257 cells incubated for 48 hrs by sulforhodamine B assay; conditions: UACC-257, 48 h; in short: as §2
[22] = read-out: LC50 (the source's name)
[23] = read-out: pLC50 (the source's name) (converted)

Structure (SMILES): CC1=C(C(=O)OCc2ccccc2)C(c2ccc3c(c2)OCO3)n2c(nc3ccccc32)N1 (racemic)
- viability at 0.1 µM [1]: 91%
- viability at 0.001 µM [2]: 88%
- GI50 ([3]; read-out: GI50): 0.47 µM
- CC50 [3, 22]: > 100 µM
- TGI ([3]; read-out: TGI): > 100 µM
- GI50 ([3]; read-out: pGI50 (converted)): 0.468 µM
- CC50 [3, 23]: > 100 µM
- TGI ([3]; read-out: pTGI): > 100 µM
- viability at 100 µM [4]: 26%
- viability at 0.1 µM [5]: 85%
- viability at 0.001 µM [6]: 90%
- viability at 0.001 µM [7]: 93%
- GI50 ([8]; read-out: GI50): 0.47 µM
- CC50 [8, 22]: > 100 µM
- TGI ([8]; read-out: TGI): > 100 µM
- GI50 ([8]; read-out: pGI50 (converted)): 0.468 µM
- CC50 [8, 23]: > 100 µM
- TGI ([8]; read-out: pTGI): > 100 µM
- viability at 100 µM [9]: 7%
- viability at 0.1 µM [10]: 95%
- viability at 100 µM [11]: 22%
- Activity [12]: 34.52%
- GI50 ([13]; read-out: GI50): 0.41 µM
- CC50 [13, 22]: > 100 µM
- TGI ([13]; read-out: TGI): > 100 µM
- GI50 ([13]; read-out: pGI50 (converted)): 0.407 µM
- CC50 [13, 23]: > 100 µM
- TGI ([13]; read-out: pTGI): > 100 µM
- CC50 [14, 22]: > 100 µM
- TGI ([14]; read-out: TGI): > 100 µM
- CC50 [14, 23]: > 100 µM
- TGI ([14]; read-out: pTGI): > 100 µM
- viability at 100 µM [15]: 19%
- viability at 100 µM [16]: 25%
- viability at 100 µM [17]: 3%
- viability at 0.1 µM [18]: 101%
- GI50 ([19]; read-out: GI50): 0.78 µM
- CC50 [19, 22]: > 100 µM
- TGI ([19]; read-out: TGI): > 100 µM
- GI50 ([19]; read-out: pGI50 (converted)): 0.776 µM
- CC50 [19, 23]: > 100 µM
- TGI ([19]; read-out: pTGI): > 100 µM
- viability at 0.1 µM [20]: 86%
- GI50 ([21]; read-out: GI50): 0.98 µM
- LC50 (concentration killing 50% of the initial cells) ([21]; read-out: LC50): > 100 µM
- TGI ([21]; read-out: TGI): > 100 µM
- GI50 ([21]; read-out: pGI50 (converted)): 0.977 µM
- LC50 (concentration killing 50% of the initial cells) ([21]; read-out: pLC50 (converted)): > 100 µM
- TGI ([21]; read-out: pTGI): > 100 µM
